Measurements taken from ChEMBL document CHEMBL4011621, “A Novel Series of Highly Potent Small Molecule Inhibitors of Rhinovirus Replication” (J Med Chem, 2017).

Legend:
rhinovirus B14 = assay: Antiviral activity against Human rhinovirus B14 infected in human H1HeLa cells assessed as protection against virus induced cytopathic effect after 3 days by MTT assay; assay type: functional, cell-based; settings: Rhinovirus B, H1-HeLa, 72 h
rhinovirus A21 = assay: Antiviral activity against Human rhinovirus A21 infected in human H1HeLa cells assessed as protection against virus induced cytopathic effect after 3 days by MTT assay; assay type: functional, cell-based; settings: Rhinovirus A, H1-HeLa, 72 h
How it was run: (§1)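 CPE-reduction assay in H1HeLa cells plated 2 d before. Equal volumes of virus and compound were added and held at 33 °C for 3 d under CO2. Supernatant was removed, then MTT was added for 1 h at 37 °C. Formazan was dissolved and read at 540 nm against a 690 nm reference. Survival was scaled between uninfected untreated wells (100%) and virus-only wells (0%); mean ± SD, three experiments.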

[1] = Cytotoxicity against human H1HeLa cells assessed as decrease in cell viability after 3 days by MTT assay; assay type: cell-based, H1-HeLa
[2] = Antiviral activity against Human rhinovirus A71 infected in human H1HeLa cells assessed as protection against virus induced cytopathic effect after 3 days by MTT assay; assay type: functional, cell-based; settings: Rhinovirus A, H1-HeLa, 72 h; how it was run: as §1
[3] = Selectivity index, ratio of CC50 for human H1HeLa cells to EC50 for Human rhinovirus B14 infected in human H1HeLa cells; assay type: toxicity, cell-based; settings: read-out: Ratio CC50/EC50
How it was run: (§2)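 H1HeLa cells plated 2 d ahead; virus plus compound (equal volumes) incubated 33 °C, 3 d, CO2. MTT 1 h at 37 °C, A540/A690. Survival scaled between uninfected untreated (100%) and virus-only (0%) wells to give EC50. CC50 = 50% cell death by MTT in H1HeLa. SI = CC50/EC50; at least three independent experiments.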

[4] = Selectivity index, ratio of CC50 for human H1HeLa cells to EC50 for Human rhinovirus A21 infected in human H1HeLa cells; assay type: toxicity, cell-based; settings: read-out: Ratio CC50/EC50; how it was run: as §2
[5] = Selectivity index, ratio of CC50 for human H1HeLa cells to EC50 for Human rhinovirus A71 infected in human H1HeLa cells; assay type: toxicity, cell-based; settings: read-out: Ratio CC50/EC50; how it was run: as §2
Poliovirus 3 = assay: Antiviral activity against Human poliovirus 3 infected in human HeLa cells assessed as protection against virus induced cytopathic effect after 2 days by MTT assay; assay type: functional, cell-based; settings: Enterovirus C, 48 h
How it was run: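 HeLa cells; MTT-based CPE reduction. Virus and compound added in equal volumes, incubated 37 °C for 2 d in CO2. Supernatant removed, MTT 1 h at 37 °C, formazan dissolved, absorbance 540 nm (690 nm reference). Uninfected untreated wells = 100% survival, virus-only = 0%. EC50 = 50% inhibition; means ± SD, three experiments.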

[6] = Cytotoxicity aganist human HeLa cells assessed as decrease in cell viability after 2 days by MTT assay; assay type: cell-based
[7] = Selectivity index, ratio of CC50 for human HeLa cells to EC50 for human poliovirus 3 infected in human HeLa cells; assay type: toxicity, cell-based; settings: read-out: Ratio CC50/EC50
How it was run: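 SI = CC50/EC50 in HeLa cells. CC50 = 50% cell death by MTT. EC50 = 50% inhibition of PV3 CPE by MTT after 2 d at 37 °C, survival scaled to uninfected (100%) and virus-only (0%) wells. At least three independent experiments.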

SMILES	EC50 (rhinovirus B14)	EC50 (rhinovirus A21)	CC50 at 72 h [1]	EC50 [2]	selectivity ratio [3]	selectivity ratio [4]	selectivity ratio [5]	EC50 (Poliovirus 3)	CC50 at 48 h [6]	selectivity ratio [7]
CNC(=O)c1cc(Oc2ccc3c(C)c(C(=O)OC)sc3c2)ccn1	2 µM	0.25 µM	10.8 µM	1.6 µM	5.4	43	6.8	0.087 µM	15.7 µM	180
CCOC(=O)c1ccc2cc(Oc3ccnc(C(=O)NC)c3)ccc2c1	2.1 µM	0.091 µM	35.3 µM	0.0035 µM	17	390	10000	0.41 µM	34.1 µM	83
CCNC(=O)c1sc2cc(Oc3ccnc(C(=O)NC)c3)ccc2c1C	> 100 µM	> 100 µM	> 100 µM	> 100 µM	–	–	–	> 100 µM	> 100 µM	–
CCOC(=O)c1sc2cc(Oc3ccnc(C(=O)OC)c3)ccc2c1C	> 24.9 µM	> 24.9 µM	24.9 µM	15 µM	–	–	1.7	> 26.2 µM	26.2 µM	–
CNC(=O)c1cc(Oc2ccc3cc(C(=O)OC(C)C)sc3c2)ccn1	1.7 µM	1.5 µM	45.7 µM	0.013 µM	27	31	3500	6.4 µM	45 µM	7
CNC(=O)c1cc(Oc2ccc3c(C)c(C(=O)OC(C)C)n(C)c3c2)ccn1	1.9 µM	0.13 µM	11.2 µM	0.06 µM	5.9	86	190	0.071 µM	8.5 µM	120
CCOC(=O)c1sc2cc(Oc3cccc(C(=O)NC)c3)ccc2c1C	3.4 µM	0.085 µM	5.1 µM	0.15 µM	1.5	60	34	0.38 µM	7.7 µM	20
CCOC(=O)c1ccc2ccc(Oc3ccnc(C(=O)NC)c3)cc2n1	56.6 µM	44.3 µM	> 100 µM	1.3 µM	> 1.8	> 2.3	> 77	1.9 µM	> 100 µM	> 53
CCOC(=O)c1sc2cc(Oc3ccnc(C(=O)NC)c3)ccc2c1CC	13.5 µM	0.21 µM	35.2 µM	1.3 µM	2.6	170	27	> 16.7 µM	16.7 µM	–
CCOC(=O)c1sc2cc(O)ccc2c1C	> 82 µM	> 82 µM	82 µM	> 82 µM	–	–	–	9.4 µM	46.6 µM	5
CCOC(=O)c1cc2ccc(Oc3ccnc(C(=O)NC)c3)cc2o1	> 100 µM	66 µM	> 100 µM	1.4 µM	–	> 1.5	> 71	> 100 µM	> 100 µM	–
CNC(=O)c1cc(Oc2ccc3ccc(C(=O)Oc4ccccc4)cc3c2)ccn1	> 100 µM	> 100 µM	> 100 µM	8.27 µM	–	–	> 12	60.1 µM	> 100 µM	> 1.7
CCOC(=O)c1sc2cc(Oc3ccnc(C(=O)NC)c3)ccc2c1Cl	11.7 µM	1.7 µM	46.9 µM	2.7 µM	4	28	17	> 45.6 µM	45.6 µM	–
CNC(=O)c1cc(Oc2ccc3c(C)c(C(=O)OC(C)C)[nH]c3c2)ccn1	> 14.6 µM	2.5 µM	14.6 µM	1.9 µM	–	5.8	7.7	0.072 µM	8.4 µM	120
CCOC(=O)c1sc2cc(OC)ccc2c1C	> 100 µM	> 100 µM	> 100 µM	3.8 µM	–	–	> 26	1.8 µM	> 100 µM	> 56
CCOC(=O)c1cc2ccc(OC)cc2s1	> 70.9 µM	> 70.9 µM	70.9 µM	5.1 µM	–	–	14	13.1 µM	44.4 µM	3.4
CCOC(=O)c1sc2cc(Oc3ccnc(C(=O)NC)c3)ccc2c1N	> 0.11 µM	> 0.11 µM	0.11 µM	> 0.11 µM	–	–	–	> 0.45 µM	0.45 µM	–
CCOC(=O)c1cc2ccc(Oc3ccncc3)cc2s1	> 42.4 µM	> 42.4 µM	42.4 µM	7.3 µM	–	–	5.8	> 43.9 µM	43.9 µM	–
CCOC(=O)c1sc2cc(Oc3ccccc3)ccc2c1C	> 100 µM	1 µM	> 100 µM	1.7 µM	–	> 100	> 59	> 47.6 µM	47.6 µM	–
CCOC(=O)c1cc2ccc(Oc3ccccc3)cc2s1	68.6 µM	51.1 µM	> 100 µM	2.8 µM	> 1.5	> 2	> 36	> 90.1 µM	90.1 µM	–
CCC(C)OC(=O)c1ccc2ccc(Oc3ccnc(C(=O)NC)c3)cc2c1 (stereo not given)	> 16 µM	0.41 µM	16 µM	0.013 µM	–	39	1200	0.35 µM	9 µM	26
CNC(=O)c1ccc(Oc2ccc3c(C)c(C(=O)OC(C)C)sc3c2)cn1	> 7.6 µM	3.3 µM	7.6 µM	1.7 µM	–	2.3	4.5	> 12.9 µM	12.9 µM	–
CNC(=O)c1cc(Oc2ccc3c(C)c(C(=O)OCc4ccccc4)sc3c2)ccn1	> 18.8 µM	0.55 µM	18.8 µM	1.4 µM	–	34	13	0.34 µM	18.1 µM	53
CNC(=O)c1cc(Oc2ccc3cc(C(=O)OC)sc3c2)ccn1	> 100 µM	75.6 µM	> 100 µM	4.6 µM	–	> 1.3	> 22	> 68.3 µM	68.3 µM	–
COc1ccc(OCc2ccc(COc3c(Cl)cccc3Cl)cc2)c(Cl)c1	> 100 µM	2 µM	> 100 µM	0.25 µM	–	> 50	> 400	0.08 µM	16 µM	200
CCOC(=O)c1cc2ccc(O)cc2s1	> 52.3 µM	> 52.3 µM	52.3 µM	8.9 µM	–	–	5.9	> 46.9 µM	46.9 µM	–
CNC(=O)c1cc(Oc2ccc3c(C)c(C(=O)O)sc3c2)ccn1	> 100 µM	> 100 µM	> 100 µM	> 100 µM	–	–	–	> 100 µM	> 100 µM	–
CNC(=O)c1cc(Oc2ccc3c(C)c(C(=O)N(C)C)sc3c2)ccn1	> 42.5 µM	> 42.5 µM	42.5 µM	> 42.5 µM	–	–	–	> 44.4 µM	44.4 µM	–
CCOC(=O)c1cc2cc(Oc3ccnc(C(=O)NC)c3)ccc2cc1O	> 100 µM	0.41 µM	> 100 µM	0.29 µM	–	> 240	> 340	0.18 µM	> 100 µM	> 560
